Source: publication PMC11607638 (The FASEB Journal, 2024)
Like-named read-outs stand apart in the source and are kept apart here. Square brackets hold non-standard residues; d marks the D form. Ends that are not written are not given here. sY = N[C@@H](Cc1ccc(OS(=O)(=O)O)cc1)C(=O)O

Experiments:
SK receptor gene SKR [1] = assay: Fura-2 calcium imaging in perifused SKR-CHO-K1 cells; assay type: cell-based, Aedes aegypti; details: for Reversibility of stimulation upon wash-out in perifused SKR-CHO-K1 cells: Figures 4, 5, 6; for Onset (lag time) of cytosolic calcium oscillations in SKR-CHO-K1 cells: at lower concentrations, Figures 4 and 5
Procedure, shortened: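 CHO-K1 cells at 80–90% confluency were transfected in serum-free medium with pcDNA3.1(+)-SKR using jetPRIME for 24–36 h. Cells were loaded with Fura-2AM (10 µM, 50 min, 37 °C), attached to coated coverslips and perifused in HEPES buffer, pH 7.4. The 340/380 nm excitation ratio was recorded per single cell. Peptides used: SK1 300 pM–30 nM, SK2 3 nM ± devazepide 10 nM, CCK 1–100 nM. Peak area above baseline per 10 min; mean ± SEM, t-test.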

[2] = system: mammalian cholecystokinin 1 receptor (CCK1R); assay: Fura-2 calcium imaging in isolated rat pancreatic acini; assay type: cell-based; details: CCK 10 pM
Procedure, shortened: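 Acini came from male Sprague-Dawley rats (250–450 g) by collagenase P digestion (0.2 g/L, 2 × 10 min, 37 °C) in HEPES-buffered saline, pH 7.4. They were loaded with Fura-2AM (10 µM, 30 min) and attached to Cell-Tak- or Matrix-Gel-coated coverslips in a perifusion chamber. The buffer was the same minus BSA, amino acids and trypsin inhibitor. Fluorescence was excited alternately at 340/380 nm and the ratio recorded over time.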

[3] = Body weight of female mosquitoes after injection; assay type: in vivo, Aedes aegypti; details: for Pre-blood meal body weight among groups: DEPC water, SK2 100 μM, SK2 + proglumide (Figure 3F left)
Procedure, shortened: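 Females 3 days post-eclosion were starved 12 h, given a 1 µL thoracic injection, and starved a further 24 h. They were weighed on a balance immediately before the blood meal, 30 per group.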

CHO-K1 cells = assay: Fura-2 calcium imaging in un-transfected parental CHO-K1 cells; assay type: cell-based, Chinese hamster; details: 30 nM
Procedure, shortened: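 Un-transfected CHO-K1 cells were grown in DMEM/F12 with 10% FBS, then loaded with Fura-2AM (10 µM, 50 min, 37 °C) and perifused on coated coverslips. They were exposed to SK1 or SK2 at 30 nM. Cytosolic calcium was followed as the 340/380 nm excitation ratio in single cells.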

SK receptor gene SKR [4] = assay: qPCR of SKR mRNA in mosquito head after peptide injection; assay type: in vivo, Aedes aegypti; details: after blood feeding 24 h after injection
Aedes aegypti [5] = assay: Blood-feeding time course after thoracic peptide injection; assay type: in vivo; details: Figure 3C
Procedure, shortened: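 Females were given 1 µL thoracic injections of DEPC water, SK1, SK2 (200 µM) or SK1+SK2 (100 µM each, final), then kept in separate cages for 24 h, 20 per group, and offered blood. Feeding was counted as complete when a mosquito stopped and no longer moved actively. Completed feeders were recorded every 10 min until all had fed; run in triplicate.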

Aedes aegypti [6] = assay: Blood meal size after thoracic peptide injection; assay type: in vivo; details: 24 h
Procedure, shortened: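 Females 3 days post-eclosion, starved 12 h before and 24 h after a 1 µL thoracic injection, then blood-fed. Each mosquito was weighed before and after the meal, and intake was taken as the weight difference. SK2 was given at 50, 100 or 150 pmol/µL against DEPC water, 30 per group. For reversal, SK2 100 µM plus proglumide 14 mM (final, 1:1 mix) was injected and intake weighed 24 h later.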

SK gene SK = assay: qPCR of SK mRNA in mosquito head after peptide injection; assay type: in vivo, Aedes aegypti; details: after blood feeding 24 h after injection

For “CCK: sulfated cholecystokinin octapeptide (CCK), Tocris Cookson #1166 (D[sY]MGWMDF-NH2; UniProt P06307 96-103, looked up) [reference compound]”, the “Calcium response in SKR-CHO-K1 cells” value (SK receptor gene SKR [1]; CCK 1 nM) was “no effect”, the “Calcium response in SKR-CHO-K1 cells” value (SK receptor gene SKR [1]; CCK 10 nM and 100 nM) was “clear calcium increases” and the “Reversibility of stimulation upon wash-out in perifused SKR-CHO-K1 cells” value (“Reversibility” for short) (SK receptor gene SKR [1]) was “readily washed out”. For the same compound, the “Efficiency of activating SKR compared with mosquito peptide SK2” value (SK receptor gene SKR [1]; SKR-CHO-K1, Figure 6) was “probably less efficiently than the mosquito peptide SK2” and the “Calcium response in rat pancreatic acini” value [2] was “robust calcium oscillations”.
In the case of GGEGEQFDDY(SO3H)GHMRF [SK2], the “Reversibility” value (SK receptor gene SKR [1]) is reported as “long‐lasting even after wash‐out”, the “Calcium response in SKR-CHO-K1 cells” value (SK receptor gene SKR [1]; SK2 100 pM) is reported as “did not stimulate any increases in calcium concentration” and the “Calcium response in SKR-CHO-K1 cells” value (SK receptor gene SKR [1]; SK2 3 nM alone (parallel to antagonist experiment)) is reported as “strong calcium oscillations”. For the same compound, the “Calcium response in SKR-CHO-K1 cells” value (SK receptor gene SKR [1]; SK2 at 300 pM, 1, 3, 10, and 30 nM (all)) was “lasting calcium oscillations”, the “Onset (lag time) of cytosolic calcium oscillations in SKR-CHO-K1 cells” value (SK receptor gene SKR [1]) was “significant lag time” and the EC50 (SK receptor gene SKR [1]; read-out: EC50, calcium oscillations (areas under the peak above baseline per 10 min), SK2, SKR-CHO-K1, Fura-2 F340/F380, N = 5-8) was 0.251 nM. The “Pre-blood meal body weight among groups” value [3] was “No difference”, the “Body weight after injection at different doses” value ([3]; SK2 50, 100, 150 μM (Figure 3E left)) was “no changes in body weight” and the “Calcium response in parental CHO-K1 cells” value (CHO-K1 cells) was “no effect”. For the same compound, the “SKR mRNA expression vs DEPC water control” value (SK receptor gene SKR [4]) was “No difference”, the “Prolongation of time to complete a blood meal, vs DEPC water and among peptides” value (Aedes aegypti [5]; SK1, SK2 at 200 μM, SK1 + SK2 at 100 μM each) was “stronger prolongation than SK1” and the “Blood intake vs control” value (Aedes aegypti [6]; SK2 50 μM (50 pmol in 1 μL), thoracic injection, 30 per group) was “no significant difference”. For the same compound, the “SK mRNA expression vs DEPC water control” value (SK gene SK) was “decrease significantly”.
In the case of FDDY(SO3H)GHMRF [SK1], the “Reversibility” value (SK receptor gene SKR [1]) is reported as “long‐lasting even after wash‐out”, the “Calcium response in SKR-CHO-K1 cells” value (SK receptor gene SKR [1]; SK1 300 pM) is reported as “did not elicit any change in calcium levels” and the “Calcium response in SKR-CHO-K1 cells” value (SK receptor gene SKR [1]; SK1 at 1, 3, 10, and 30 nM (all)) is reported as “robust calcium spikes”. The “Onset (lag time) of cytosolic calcium oscillations in SKR-CHO-K1 cells” value (SK receptor gene SKR [1]) was “significant lag time”, the EC50 (SK receptor gene SKR [1]; read-out: EC50, calcium spikes (area under the peaks above baseline, per 10 min), SK1, SKR-CHO-K1, Fura-2 F340/F380, monophasic dose-response, N = 5-7) was 1.18 nM and the “Calcium response in parental CHO-K1 cells” value (CHO-K1 cells) was “no effect”. The “SKR mRNA expression vs DEPC water control” value (SK receptor gene SKR [4]) was “No difference”, the “Prolongation of feeding, comparison with SK2 at same concentration” value (Aedes aegypti [5]; SK1 200 μM) was “significantly less active” and the “SK mRNA expression vs DEPC water control” value (SK gene SK) was “decrease significantly”.
For `NCCc1ccc(O)c(O)c1` [dopamine, reference compound], the “Calcium response in SKR-CHO-K1 cells” value (SK receptor gene SKR [1]; dopamine 1 mM) was “no effect”.
For `CCCN(CCC)C(=O)C(CCC(=O)O)NC(=O)c1ccccc1` (centres unmarked) [proglumide], the “Pre-blood meal body weight among groups” value [3] was “No difference”, the “Blood intake after mixed injection vs DEPC water control” value (Aedes aegypti [6]; proglumide 14 mM + SK2 100 μM, 1 μL) was “no significant difference” and the “Blood intake after mixed injection vs single injection of SK2 at 100 μM” value (Aedes aegypti [6]; proglumide 14 mM + SK2 100 μM, 1 μL, ****p < .0001 (Figure 3F)) was “higher”.
In the case of `CN1C(=O)[C@@H](NC(=O)c2cc3ccccc3[nH]2)N=C(c2ccccc2)c2ccccc21` [devazepide, reference compound], the “Block of SK2-induced calcium increases in SKR-CHO-K1 cells (antagonism)” value (SK receptor gene SKR [1]; devazepide 10 nM + SK2 3 nM) is reported as “no longer induced any calcium increases”.
